Results on two molecules are retold here after ChEMBL document CHEMBL1145100, “Structure-activity relationship of imidazo[1,2-a]pyridines as ligands for detecting beta-amyloid plaques in the brain” (J Med Chem, 2003).

What is called Ki is the equilibrium dissociation constant of an inhibitor or competing ligand from its target. Read a high Ki as weaker binding.

The test has as its target Amyloid-beta precursor protein (Homo sapiens, UniProt P05067). The test is described as follows: Inhibition constant against [125I]-7 (TZDM) binding to Amyloid beta 1-40 aggregates. A digest of the protocol:
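Abeta40 peptide aggregated at 0.5 mg/mL in pH 7.4 buffer (10 mM sodium phosphate, 1 mM EDTA), 37 °C for 36-42 h with shaking. Competition in 1 mL of 40% EtOH: fibrils 10-50 nM final, radiotracer 0.05 nM, inhibitors 10^-5 to 10^-10 M. Nonspecific binding with 2 µM thioflavin-T. Incubated 3 h at room temperature, then GF/B filtration with 10% ethanol washes and gamma counting. Ki from nonlinear regression.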

Chain of Amyloid-beta precursor protein (P05067 whole entry): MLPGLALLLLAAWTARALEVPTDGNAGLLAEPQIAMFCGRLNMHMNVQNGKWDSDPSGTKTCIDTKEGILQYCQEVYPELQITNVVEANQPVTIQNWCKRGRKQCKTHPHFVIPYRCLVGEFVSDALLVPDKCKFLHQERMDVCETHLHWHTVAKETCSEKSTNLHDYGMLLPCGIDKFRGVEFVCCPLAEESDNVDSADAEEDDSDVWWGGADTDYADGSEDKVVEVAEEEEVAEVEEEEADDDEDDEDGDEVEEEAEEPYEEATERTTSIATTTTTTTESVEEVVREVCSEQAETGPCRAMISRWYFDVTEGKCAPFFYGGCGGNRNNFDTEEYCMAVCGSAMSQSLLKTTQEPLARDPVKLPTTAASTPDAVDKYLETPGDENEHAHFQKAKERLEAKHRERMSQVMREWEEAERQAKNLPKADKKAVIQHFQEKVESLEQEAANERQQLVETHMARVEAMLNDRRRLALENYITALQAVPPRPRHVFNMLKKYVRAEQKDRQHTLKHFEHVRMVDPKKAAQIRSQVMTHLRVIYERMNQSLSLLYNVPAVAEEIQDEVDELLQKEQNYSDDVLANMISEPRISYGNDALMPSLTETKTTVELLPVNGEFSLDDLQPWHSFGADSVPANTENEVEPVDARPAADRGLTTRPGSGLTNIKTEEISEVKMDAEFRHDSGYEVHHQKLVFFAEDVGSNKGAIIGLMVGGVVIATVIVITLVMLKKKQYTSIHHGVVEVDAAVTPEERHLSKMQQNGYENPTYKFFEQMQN

Consider `CN(C)c1ccc(-c2nc3ccc(I)cn3c2I)cc1`, for which the inhibition constant (Ki) is more than 2000 nM.
For `CN(C)c1ccc(-c2cn3cc(Br)ccc3n2)cc1`, the affinity, expressed as Ki, was 10.3 nM.
